# Test results reported in ChEMBL document CHEMBL1122917, “Vinblastin-23-oyl amino acid derivatives: chemistry, physicochemical data, toxicity, and antitumor activities against P388 and L1210 leukemias” (J Med Chem, 1985).
# Experiments:
# Format in all cases: functional
# [1] = system: Mus musculus; experiment: Number of survivors of DBA2 mice on 60th day after inoculation with L1210 leukemia cell line intraperitoneally at a dose of 2.7 mg/kg/day; 0/10; conditions: route intraperitoneal
# [2] = system: Mus musculus; experiment: Percent increase in life span of DBA2 mice after inoculation with L1210 leukemia intravenously at a dose of 5.5 mg/kg per day; conditions: route intravenous
# [3] = system: Mus musculus; experiment: Number of survivors of DBA2 mice on 30th day after inoculation with L1210 leukemia cell line intravenously at a dose of 5.5 mg/kg/day; 0/10; conditions: route intravenous
# [4] = system: Mus musculus; experiment: Number of survivors of DBA2 mice on 30th day after inoculation with L1210 leukemia cell line intravenously at a dose of 6.5 mg/kg/day; 0/10; conditions: route intravenous
# [5] = system: Mus musculus; experiment: Number of survivors of DBA2 mice on 60th day after inoculation with L1210 leukemia cell line intraperitoneally at a dose of 1 mg/kg/day; 0/10; conditions: route intraperitoneal
# [6] = system: Mus musculus; experiment: Percent increase in life span of DBA2 mice after inoculation with L1210 leukemia intravenously at a dose of 3.5 mg/kg per day; conditions: route intravenous
# [7] = system: Mus musculus; experiment: Number of survivors of DBA2 mice on 30th day after inoculation with L1210 leukemia cell line intraperitoneally at a dose of 1 mg/kg/day; 0/10; conditions: route intraperitoneal
# [8] = system: Mus musculus; experiment: Number of survivors on 30th day at dose 1.5 mg/kg/day in 10 mice implanted with P388 leukemia cell line; 0/10
# [9] = system: Mus musculus; experiment: Number of survivors of DBA2 mice on 30th day after inoculation with L1210 leukemia cell line intravenously at a dose of 3.5 mg/kg/day; 0/10; conditions: route intravenous
# [10] = system: Mus musculus; experiment: Number of survivors of DBA2 mice on 60th day after inoculation with L1210 leukemia cell line intravenously at a dose of 4.5 mg/kg/day; 0/10; conditions: route intravenous
# [11] = system: Mus musculus; experiment: Number of survivors of DBA2 mice on 60th day after inoculation with L1210 leukemia cell line intravenously at a dose of 6.5 mg/kg/day; 0/10; conditions: route intravenous
# [12] = system: Mus musculus; experiment: Number of survivors of DBA2 mice on 60th day after inoculation with L1210 leukemia cell line intraperitoneally at a dose of 0.22 mg/kg/day; 0/10; conditions: route intraperitoneal
# [13] = system: Mus musculus; experiment: Number of survivors of DBA2 mice on 60th day after inoculation with L1210 leukemia cell line intraperitoneally at a dose of 4 mg/kg/day; 0/10; conditions: route intraperitoneal
# [14] = system: Mus musculus; experiment: Percent increase in life span at dose 4 mg/kg/day in 7 mice implanted with P388 leukemia cell line for 1,8,15 scheduled day from Exp-2
# [15] = system: Mus musculus; experiment: Number of survivors of DBA2 mice on 30th day after inoculation with L1210 leukemia cell line intraperitoneally at a dose of 4 mg/kg/day; 0/10; conditions: route intraperitoneal
# [16] = system: Mus musculus; experiment: Number of survivors on 30th day at dose 4 mg/kg/day in 10 mice implanted with P388 leukemia cell line; 0 /10
# [17] = system: Mus musculus; experiment: Number of survivors on 30th day at dose 5 mg/kg/day in 10 mice implanted with P388 leukemia cell line; 0 /10
# [18] = system: Mus musculus; experiment: Number of survivors on 30th day at dose 9 mg/kg/day in 10 mice implanted with P388 leukemia cell line; […]
# [19] = system: Mus musculus; experiment: Percent increase in life span at dose 56 mg/kg/day in 10 mice implanted with P388 leukemia cell line
# [20] = system: Mus musculus; experiment: Number of survivors on 60th day at dose 20 mg/kg/day in 10 mice implanted with P388 leukemia cell line; 0/10
# [21] = system: Mus musculus; experiment: Percent increase in life span at dose 55 mg/kg/day in 10 mice implanted with P388 leukemia cell line
# In short: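 Female DBA2 mice inoculated iv on day 0 with 10^4 P388 cells; single iv treatment on day 1 with drug as sulfate salt in physiological saline. Survival followed; %ILS from all deaths and survivors as (T/C × 100) − 100, maximal MST 30 days; survivors counted on days 30 and 60. Most experiments confirmed three times.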
# [22] = system: Mus musculus; experiment: Percent increase in life span at dose 55 mg/kg/day in 10 mice implanted with P388 leukemia cell line for 1st schedule day
# [23] = system: Mus musculus; experiment: Percent increase in life span at dose 60 mg/kg/day in 10 mice implanted with P388 leukemia cell line for 1,5,9 schedule days
# [24] = system: Mus musculus; experiment: Number of survivors on 60th day at dose 65 mg/kg/day in 10 mice implanted with P388 leukemia cell line; 7/9
# [25] = system: Mus musculus; experiment: Number of survivors of DBA2 mice on 60th day after inoculation with L1210 leukemia cell line intravenously at a dose of 58 mg/kg/day; 0/10; conditions: route intravenous
# [26] = system: Mus musculus; experiment: Number of survivors of DBA2 mice on 60th day after inoculation with L1210 leukemia cell line intravenously at a dose of 70 mg/kg/day; 0/10; conditions: route intravenous
# [27] = system: Mus musculus; experiment: Number of survivors on 30th day at dose 60 mg/kg/day in 10 mice implanted with P388 leukemia cell line 1,5,9 scheduled days; 9/9
# [28] = system: Mus musculus; experiment: Percent increase in life span at dose 6 mg/kg/day in 10 mice implanted with P388 leukemia cell line for 1st schedule day
# [29] = system: Mus musculus; experiment: Percent increase in life span at dose 6 mg/kg/day in 7 mice implanted with P388 leukemia cell line for 1,8,15 schedule days from Exp-2
# [30] = system: Mus musculus; experiment: Percent increase in life span at dose 7 mg/kg/day in 9 mice implanted with P388 leukemia cell line for 1st schedule day
# [31] = system: Mus musculus; experiment: Percent increase in life span at dose 10 mg/kg/day in 7 mice implanted with P388 leukemia cell line for 1,8,15 schedule days
# [32] = system: Mus musculus; experiment: Number of survivors of DBA2 mice on 30th day after inoculation with L1210 leukemia cell line intravenously at a dose of 10 mg/kg/day; 0/10; conditions: route intravenous
# [33] = system: Mus musculus; experiment: Number of survivors on 30th day at dose 9 mg/kg/day in 10 mice implanted with P388 leukemia cell line; 3/10
# [34] = system: Mus musculus; experiment: Number of survivors on 60th day at dose 7 mg/kg/day in 9 mice implanted with P388 leukemia cell line; 0/9
# [35] = system: Mus musculus; experiment: Number of survivors on 60th day at dose 2 mg/kg/day in 7 mice implanted with P388 leukemia cell line for 1,8,15 scheduled days; 0/11
# [36] = system: Mus musculus; experiment: Number of survivors of DBA2 mice on 30th day after inoculation with L1210 leukemia cell line intravenously at a dose of 3 mg/kg/day; 0/11; conditions: route intravenous
# [37] = system: Mus musculus; experiment: Percent increase in life span at dose 2 mg/kg/day in 10 mice implanted with P388 leukemia cell line for 1st scheduled day
# [38] = system: Mus musculus; experiment: Percent increase in life span at dose 2.5 mg/kg/day in 10 mice implanted with P388 leukemia cell line
# [39] = system: Mus musculus; experiment: Number of survivors on 30th day at dose 8 mg/kg/day in 10 mice implanted with P388 leukemia cell line; 0/10
smiles,measurement,setting,value
CC[C@]1(O)C[C@H]2CN(CCc3c([nH]c4ccccc34)[C@@](C(=O)OC)(c3cc4c(cc3OC)N(C=O)[C@H]3[C@@](O)(C(=O)OC)[C@H](OC(C)=O)[C@]5(CC)C=CCN6CC[C@]43[C@@H]65)C2)C1 [VINCRISTINE],Survivors,[1],0
same,ILS at 5.5 mg/kg/day,[2],26.6%
same,Survivors,[3],0
same,Survivors,[4],0
same,Survivors,[5],0
same,ILS at 3.5 mg/kg/day,[6],14.7%
same,Survivors,[7],0
same,Survivors,[8],0
same,Survivors,[9],0
same,Survivors,[10],0
same,Survivors,[11],0
same,Survivors,[12],0
CC[C@]1(O)C[C@@H]2CN(CCc3c([nH]c4ccccc34)[C@@](C(=O)OC)(c3cc4c(cc3OC)N(C)[C@H]3[C@@](O)(C(=O)OC)[C@H](OC(C)=O)[C@]5(CC)C=CCN6CC[C@]43[C@@H]65)C2)C1 [VINBLASTINE],Survivors,[13],0
same,ILS at 4 mg/kg/day,[14],35%
same,Survivors,[15],0
same,Survivors,[16],0
same,Survivors,[17],0
same,Survivors,[18],1
CCOC(=O)[C@H](Cc1c[nH]c2ccccc12)NC(=O)[C@@]1(O)[C@H](O)[C@]2(CC)C=CCN3CC[C@@]4(c5cc([C@@]6(C(=O)OC)C[C@H]7C[N@](CCc8c6[nH]c6ccccc86)C[C@](O)(CC)C7)c(OC)cc5N(C)[C@@]14C)[C@@H]32,ILS at 56 mg/kg/day,[19],113%
same,Survivors,[20],0
same,ILS at 55 mg/kg/day,[21],> 183%
same,ILS at 55 mg/kg/day,[22],> 261%
same,ILS at 60 mg/kg/day,[23],> 426%
same,Survivors,[24],7
same,Survivors,[25],0
same,Survivors,[26],0
same,Survivors,[27],9
CCOC(=O)[C@@H](NC(=O)[C@@]1(O)[C@H](O)[C@]2(CC)C=CCN3CC[C@@]4(c5cc([C@@]6(C(=O)OC)C[C@H]7C[N@](CCc8c6[nH]c6ccccc86)C[C@](O)(CC)C7)c(OC)cc5N(C)[C@@]14C)[C@@H]32)[C@@H](C)CC,ILS at 6 mg/kg/day,[28],74%
same,ILS at 6 mg/kg/day,[29],200%
same,ILS at 7 mg/kg/day,[30],37%
same,ILS at 10 mg/kg/day,[31],41%
same,Survivors,[32],0
same,Survivors,[33],3
same,Survivors,[34],0
CC[C@]1(O)C[C@@H]2CN(CCc3c([nH]c4ccccc34)[C@@](C(=O)OC)(c3cc4c(cc3OC)N(C)[C@H]3[C@@](O)(C(N)=O)[C@H](O)[C@]5(CC)C=CCN6CC[C@]43[C@@H]65)C2)C1 [VINDESINE],Survivors,[35],0
same,Survivors,[36],0
same,ILS at 2 mg/kg/day,[37],28%
same,ILS at 2.5 mg/kg/day,[38],19%
same,Survivors,[39],0
